Measurements of several laboratories.
Each line is one published result; the experiments were not run side by side.
Cell line: A498
Effect on: cell growth or viability

COc1cc(-c2ccc(-c3ccc(C(=N)N)nc3)s2)cc(OC)c1OC
GI50: 4910 nM

CC(C)C[C@H](NC(=O)[C@H](Cc1ccccc1)NC(=O)c1cnccn1)B(O)O
IC50 (ATP luminescence): 7.7 nM

COc1ccc(C(=O)/C=C/c2ccc3ccccc3c2)cc1S(N)(=O)=O
GI50 (SRB; 48 h): 14500 nM

Cc1cc(C)n(C(=S)[S][Au][PH](CCCCCC[PH]([Au][S]C(=S)n2nc(C)cc2C)(c2ccccc2)c2ccccc2)(c2ccccc2)c2ccccc2)n1
GI50: 384 nM

COc1cc(Nc2nccc(-c3cnn4nc(OC)ccc34)n2)cc(C(F)(F)F)c1
IC50 (ATP luminescence): 430 nM

CCC(=O)Nc1cc(Nc2cc(NC3CC3)n3ncc(C#N)c3n2)ccc1C
IC50 (ATP luminescence; 72 h): 1800 nM

COc1ccc(C(=O)/C=C/c2cccc3ccccc23)cc1S(N)(=O)=O
inhibition (SRB; 10 µM): -7%

S=C([S][Au-][P+](CCCCCC[P+]([Au-][S]C(=S)n1cccn1)(c1ccccc1)c1ccccc1)(c1ccccc1)c1ccccc1)n1cccn1
GI50: 1010 nM

COc1cccc(Oc2ccccc2NC(=O)CNC(=O)c2cccc3ccccc23)c1
GI50 (SRB; 48 h): 115 nM
